Results gathered from unrelated publications.
Compare with care: the assays were run in different laboratories.
Effect on: metabolic stability

| Structure (SMILES) | species | matrix | tested at | pH | half-life |
| --- | --- | --- | --- | --- | --- |
| CC(C)NCC(O)COc1cccc2ccccc12 (stereo not shown) | mouse | liver microsomes | 1 µM |  | 11.5 min |
| CN(C)CCN1CCN(c2nc(NCc3cccc(Cl)c3)c3cc(-c4ccc(=O)n(C)c4)ccc3n2)CC1 | mouse | liver microsomes |  |  | 53 min |
| CCOC(=O)C1=C(C)N/C(=C/c2cc(C)n(-c3ccc(Br)cc3)c2C)C1=O | mouse | liver microsomes | 1 µM |  | 28 min |
| O=S(=O)(Nc1cccc(-c2nnn[nH]2)c1)c1ccc(Cl)c2nonc12 | mouse | liver microsomes |  |  | 81 min |
| O=C1CCN(C(=O)Nc2ccc(F)c(C(F)F)c2)[C@@H]2CCCC[C@H]12 | mouse | liver microsomes |  |  | > 32 min |
| O=C(Cc1ccc2ccccc2c1)Nc1cc(C2CCC2)[nH]n1 | mouse | liver S9 |  |  | 28.1 min |
| O=C(Nc1cncc(-c2nc3ccccc3o2)c1)c1ccc(N2CCNCC2)c([N+](=O)[O-])c1 | CD-1 mouse | liver microsomes | 1 µM | pH 7.4 | > 110 min |
| O=C(O)CN(CCCc1ccccc1)CC(=O)N[C@H](CO)Cc1c[nH]cn1 | male mouse | liver microsomes | 1 µM | pH 7.4 | > 40 min |
| CCOC(=O)C1=C(C)N/C(=C/c2ccn(-c3ccc(C(F)(F)F)cc3)c2)C1=O | mouse | liver microsomes | 1 µM |  | 12 min |
| CC[C@@H]1C=CC(=O)O[C@@H]1C[C@@H](OC)[C@H](C)[C@H](OC)[C@@H](C)Cc1ccc(F)cc1 | mouse | liver microsomes |  |  | < 2.3 min |
| C=CC(=O)Nc1ccc(N2CCC[C@@H](Nc3ncc(Cl)c(-c4c[nH]c5ccccc45)n3)C2)c(F)c1 | mouse | liver microsomes |  |  | 7.6 min |
| COC(=O)CN(CCCc1ccccc1)CC(=O)N[C@@H](Cc1c[nH]cn1)c1nc(C)no1 | male mouse | liver microsomes | 1 µM | pH 7.4 | 19 min |
| O=C(Nc1ccc2sc(-c3ccc(F)c(F)c3)nc2c1)N1CC[C@H](F)C1 | mouse | liver microsomes | 1.5 µM |  | ≥ 60 min |
| O=c1ccc2ccc(O)cc2o1 | mouse | liver S9 | 2 µM | pH 7.4 | 4.71 min |
| Cc1cc(S(=O)(=O)Nc2cccc(-c3nnn[nH]3)c2)ccc1C(F)(F)F | mouse | liver microsomes |  |  | 133 min |
| CCCCOC(=O)NS(=O)(=O)c1sc(CC(C)C)cc1-c1ccc2c(c1)CN(C(C)=O)CC2 | mouse | liver microsomes | 1 µM | pH 7.4 | 2.2 min |
| COc1cc2c(cc(C#N)n2Cc2cn[nH]c2)c(C)c1CN1CCC(Nc2ncnc3sc(CC(F)(F)F)cc23)CC1 | CD-1 mouse | liver microsomes | 1 µM | pH 7.4 | > 30 min |
| NC1(c2ccc(-c3nc4ccn5c(=O)[nH]nc5c4cc3-c3ccccc3)cc2)CCC1 | CD-1 mouse | liver microsomes | 1 µM | pH 7.4 | 85.8 min |
| CNC(=O)c1ccccc1Nc1cc(Nc2cc(C)c(C3CCN(CCCCCCNC(=O)COc4cccc5c4C(=O)N(C4CCC(=O)NC4=O)C5=O)CC3)cc2OC(C)C)ncc1C(F)(F)F (stereo not shown) | mouse | liver microsomes |  |  | 27 min |
| N=c1c2c(-c3ccccc3)c(-c3ccccc3)n(Cc3ccccc3)c2ncn1[C@H]1CC[C@H](O)CC1 | male CD-1 mouse | liver microsomes | 1 µM | pH 7.4 | > 120 min |
| CCN(CC)CCNC(=O)c1c(C)[nH]c(/C=C2\C(=O)Nc3ccc(F)cc32)c1C | mouse | liver microsomes | 1 µM | pH 7.4 | 12.8 min |
| NC(=O)C1CCN(c2nnc(-c3ccc4c(c3)OCCCO4)s2)CC1 | mouse | liver microsomes | 1 µM |  | > 30 min |
| O=S(=O)(Nc1cccc(-c2nnn[nH]2)c1)c1ccc(F)c(F)c1 | mouse | liver microsomes |  |  | 346 min |
| O=C(OC(C(F)(F)F)C(F)(F)F)N1CCc2ccccc2C1 | mouse | liver microsomes |  |  | 4 min |
| Cc1ccc(-n2sc3ccccc3c2=O)cc1 | mouse | liver microsomes |  |  | < 60 min |
| O=[N+]([O-])c1ccc(CNc2nc(NCc3cccc(C(F)(F)F)c3)nc3[nH]cnc23)cc1 | mouse | liver microsomes | 1 µM | pH 7.4 | 9 min |
| Cc1ccc(S(=O)(=O)Nc2cccc(-c3nnn[nH]3)c2)cc1C | mouse | liver microsomes |  |  | 50 min |
| CNC(=O)[C@H](Cc1c[nH]cn1)NC(=O)CN(CCCc1ccccc1)CC(=O)OC | male mouse | liver microsomes | 1 µM | pH 7.4 | 26 min |

| Structure (SMILES) | species | matrix | tested at | pH | half-life |
| --- | --- | --- | --- | --- | --- |
| COc1cccc(OC)c1CNC(=O)c1cc(C2NC(=O)NC(C)=C2C(=O)Nc2ccc3[nH]ncc3c2)ccc1F (stereo not shown) | CD-1 mouse | liver microsomes | 1 µM | pH 7.4 | < 4 min |
| CCOC(=O)NS(=O)(=O)c1sc(CC(C)C)cc1-c1ccc2c(c1)CN(C)C(=O)C2 | mouse | liver microsomes | 1 µM | pH 7.4 | 23 min |
| CC1=C(C(N)=O)C(=O)/C(=C\c2cc(C)n(-c3ccccc3C(F)(F)F)c2C)N1 | mouse | liver microsomes | 1 µM |  | 19 min |
| C=CC(=O)Nc1cc(OC)c(N2CCC[C@@H](Nc3ncc(Cl)c(-c4c[nH]c5ccccc45)n3)C2)cc1C | mouse | liver microsomes |  |  | 4.3 min |
| O=C(c1ccc(F)cc1)C1CCN(CCn2c(=O)[nH]c3ccccc3c2=O)CC1 | mouse | liver microsomes |  |  | 14.5 min |
| O=C(N[C@H](Cc1c[nH]c2ccccc12)C(=O)Nc1ccncc1)c1ccc(-c2cccc(F)c2)cc1F | mouse | liver microsomes |  |  | 27 min |
| C/C=C/C[C@H](C)[C@@H](OC)[C@@H](C)[C@H](O)C[C@H]1OC(=O)C=C[C@H]1CC | mouse | liver microsomes |  |  | < 15 min |
| CCOC(=O)NS(=O)(=O)c1sc(CC(C)C)cc1-c1ccc2c(c1)CN(C(=O)OCC)C2 | mouse | liver microsomes | 1 µM | pH 7.4 | 2.1 min |
| CCOC(=O)C1=C(C)N/C(=C/c2cc(C)n(-c3ccc(CN4CCOCC4)cc3)c2C)C1=O | mouse | liver microsomes | 1 µM |  | 31 min |
| Cc1c(CN2CCC(Nc3ncnc4sc(CC(F)(F)F)cc34)CC2)c(O)cc2[nH]c(C#N)cc12 | CD-1 mouse | liver microsomes | 1 µM | pH 7.4 | > 30 min |
| N=C(N)NCc1ccc(NC(=O)C23CCC(C(=O)Nc4ccc(C5=CCN(C(=N)N)CC5)cc4)(CC2)CC3)cc1 | CD-1 mouse | liver microsomes | 1 µM |  | > 60 min |
| CCCCOC(=O)NS(=O)(=O)c1sc(CC(C)C)cc1-c1cccc2c1CN(C(C)=O)C2 | mouse | liver microsomes | 1 µM | pH 7.4 | 6.9 min |
| O=C(Nc1ccc(CN2CCOCC2)c(C(F)(F)F)c1)c1ccc(C#Cc2cccc3cnccc23)cn1 | mouse | liver microsomes |  |  | 13.4 min |
| COc1ccc([C@@H](O)[C@@H](CN2CCCC2)NC(=O)CC2Cc3ccccc3C2)cc1F | CD-1 mouse | liver microsomes | 1 µM | pH 7.4 | 2.7 min |
| CN1CCN(Cc2cc(CNC3(c4ccccc4F)CCCC3)ccc2O)CC1 | mouse | liver microsomes | 4.6 µM | pH 7.5 | 12 min |
| CCOC(=O)C1=C(C)N/C(=C/c2cc(C)n(Cc3ccc(C(F)(F)F)cc3)c2C)C1=O | mouse | liver microsomes | 1 µM |  | 17 min |
| COc1cc(C2Oc3cc([C@H]4Oc5cc(O)cc(O)c5C(=O)[C@@H]4O)ccc3OC2CO)ccc1O (stereo partly shown) | mouse | liver microsomes | 1 µM |  | 82.5 min |
| CCOC(=O)C1=C(C)N/C(=C/c2cc(C)n(-c3ccc(SC(F)(F)F)cc3)c2C)C1=O | mouse | liver microsomes | 1 µM |  | 23 min |
| Cc1ccc(-c2cnc(N3CCC(C(N)=O)CC3)s2)cc1 | mouse | liver microsomes | 1 µM |  | < 10 min |
| CCOC(=O)C1=C(C)N/C(=C/c2cc(CC)n(-c3ccccc3C(F)(F)F)c2CC)C1=O | mouse | liver microsomes | 1 µM |  | 12 min |
| CC(C)NCC(O)COc1cccc2ccccc12 (stereo not shown) | mouse | liver microsomes | 1 µM | pH 7.4 | 15.8 min |
| O=S(=O)(Nc1cccc(-c2nnn[nH]2)c1)c1cc(Cl)c(Cl)cc1Cl | mouse | liver microsomes |  |  | 48 min |
| CCS(=O)(=O)Nc1cccc(-c2cn(C)c(=O)c3ccccc23)c1 | mouse | liver microsomes |  |  | 11 min |
| CCOC(=O)C1=C(C)N/C(=C/c2cc(C)n(-c3ccncc3)c2C)C1=O | mouse | liver microsomes | 1 µM |  | 29 min |
| N=c1c2c(-c3ccccc3)c(-c3ccccc3)n(Cc3ccccc3)c2ncn1C1CCOCC1 | male CD-1 mouse | liver microsomes | 1 µM | pH 7.4 | 30 min |
| Cc1cccc(C(=O)Nc2nc(-c3ccccn3)cs2)c1 | CD-1 mouse | liver microsomes | 39.6 µM | pH 7.4 | 6 min |
| COC(=O)c1csc(C(=O)c2c[nH]c3ccccc23)n1 | mouse | liver microsomes |  |  | 11 min |
